Experimental data pooled from the literature.
Lines come from different studies, so protocols differ.
HDAC6: Protein deacetylase HDAC6 (HDAC6, Homo sapiens, UniProt Q9UBN7)
TNK1: Non-receptor tyrosine-protein kinase TNK1 (TNK1, Homo sapiens, UniProt Q13470)

Compound	target	observed	action	technique	tested at	measurement	value
Cc1c(OS(=O)(=O)Oc2ccc(C(C)(C)C)cc2)cccc1C(=O)NO	HDAC6	enzyme activity	inhibitor	fluorescence	10 µM	inhibition	30%
Cc1cc([C@@H](C)Nc2ccccc2C(=O)O)c2nc(N3CCC(F)(F)CC3)c(C#N)c(=O)n2c1	Serine/threonine-protein kinase PAK 2 (PAK2, Homo sapiens, UniProt Q13177)	binding	–	competition with immobilised ligand	1 µM	remaining binding	100%
CCc1nn(C)c2nc(-c3ccc(C(=O)O)cc3)nc(NCc3ccc(F)cc3)c12	3',5'-cyclic-AMP phosphodiesterase 4D (PDE4D, Homo sapiens, UniProt Q08499)	enzyme activity	inhibitor	radiometric	10 µM	inhibition	42.1%
Cc1cc(OS(=O)(=O)Oc2cccc(C(C)C)c2)cc(C(=O)NO)c1	HDAC6	enzyme activity	inhibitor	fluorescence	10 µM	inhibition	58%
CNc1ncc2c(/C=C/C(=O)N3CCC(OC)CC3)nn(Cc3cccc(C(F)(F)F)c3)c2n1	Dual specificity protein kinase TTK (TTK, Homo sapiens, UniProt P33981)	enzyme activity	inhibitor	radiometric	1 µM	remaining activity	105%
C=CC(=O)N1CCC(COCC(=O)N2CCN(c3nc(-c4cnc(N)nc4C(F)F)nc(N4CCOC[C@@H]4C)n3)CC2)CC1	Serine/threonine-protein kinase MAK (MAK, Homo sapiens, UniProt P20794)	binding	–	competition with immobilised ligand	1 µM	remaining binding	100%
Cc1cc(OS(=O)(=O)Oc2ccc(C(C)(C)C)cc2)cc(C(=O)NO)c1	HDAC6	enzyme activity	inhibitor	fluorescence	10 µM	inhibition	36%
COc1cc(-c2cncc3c2CN(C)Cc2cc(N4CCNCC4)ccc2-3)cc(OC)c1OC	Death-associated protein kinase 1 (DAPK1, Homo sapiens, UniProt P53355)	enzyme activity	inhibitor	–	1 µM	remaining activity	101%
Cc1cc(NC(=O)c2cccc(NC(=O)/C=C/CN(C)C)c2)ccc1Nc1nccc(-c2cccnc2)n1	TNK1	binding	–	competition with immobilised ligand	1 µM	remaining binding	57%
C=CC(=O)N1C[C@@H](n2nc(C#Cc3c(F)cc4c(ncn4C4CC4)c3F)c(C(N)=O)c2NC)C[C@@H]1COC	TNK1	enzyme activity	inhibitor	mobility shift	1 µM	inhibition	89.5%
Cc1ncsc1-c1ccc(CNC(=O)[C@@H]2C[C@@H](O)CN2C(=O)[C@@H](NC(=O)CCCCCCCCNC(=O)CN2CCN(C(=O)c3ccc(Nc4nc(C5CC5)cn5c(-c6cn[nH]c6)cnc45)c(F)c3)CC2)C(C)(C)C)cc1	TNK1	cell-free assay	–	competition with immobilised ligand	1 µM	inhibition	> 65%
Cc1c(OS(=O)(=O)Oc2ccc(-n3ccnc3)cc2)cccc1C(=O)NO	HDAC6	enzyme activity	inhibitor	fluorescence	10 µM	inhibition	46%
